Compound activity deposited in PubChem BioAssay by Sanford-Burnham Center for Chemical Genomics.
A selection: hits, their analogues and other compounds. The true share with any hit is near 1.8%.
Scp-1 inhibitor: Scp-1 phosphatase inhibitors, primary screen, biochemical, colorimetric, uHTS. Carboxy-terminal domain RNA polymerase II polypeptide A small phosphatase 1 (Homo …. Recombinant Scp1, phosphopeptide, malachite green phosphate absorbance. inhibition, % at 20 µM. actives 0.88% (n = 340,000). AID 493091, 2011;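 active = inhibition above about 50% at 20 µM, limit read from the data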;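 also: plate controls were DMSO wells with enzyme for no effect and wells lacking enzyme for full effect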
Target sequence (Q9GZU7 76-261 limits assumed): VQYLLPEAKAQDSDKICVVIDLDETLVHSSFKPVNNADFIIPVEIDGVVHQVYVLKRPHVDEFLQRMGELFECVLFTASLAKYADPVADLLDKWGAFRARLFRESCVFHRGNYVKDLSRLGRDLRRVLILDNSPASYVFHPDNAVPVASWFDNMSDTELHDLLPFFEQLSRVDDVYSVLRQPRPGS
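assay system = SCP-1 phosphatase catalytic domain, residues 76-261 | buffer or medium = 50 mM Tris acetate pH 5.5, 0.005% Tween-20, 10 mM MgCl2 | incubation = enzyme reaction 45 min at room temperature, colour 5 min, stabilisation 30 min | signal = Phosphate-binding colour reagent, absorbance read at 630 nm | measure = % inhibition at 20 µM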
HKDC1 inhibitor: HKDC1 hexokinase inhibitors, primary screen, biochemical, fluorescence, uHTS; inhibition, % at 20 µM; Q2TB90; recombinant HKDC1, G6PDH/diaphorase resazurin coupled fluorescence; actives 0.16% (n = 340,000); AID 493160, 2011;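 active = inhibition above about 35% when tested at 20 µM, limit read from the data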;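 also: plate controls were DMSO wells with enzyme for no effect and DMSO wells lacking enzyme for full effect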
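Assay system: recombinant HKDC1 hexokinase; detection: coupled resazurin fluorescence, excitation 525 nm, emission 613 nm; benchmarks: DMSO-plus-enzyme-mix negative control, buffer-substituted positive control; compound dosing: single 20 µM dose; schedule: 90 min at room temperature in dark; also added: glucose plus 1 mM ATP as hexokinase substrates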
LMPTP block: LMPTP phosphatase inhibitors, primary screen, biochemical, fluorescence intensity, uHTS | Low molecular weight phosphotyrosine protein phosphatase (Homo sapiens), P24666 | recombinant LMPTP-A, OMFP fluorogenic substrate | inhibition, % at 20 µM | actives 0.22% (n = 360,000) | AID 651560, 2012;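 active = compounds that cut the enzyme signal by at least half of the control window in the single-dose screen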;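 also: plate controls were DMSO wells with enzyme plus substrate for no effect and substrate without enzyme for full effect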
Target sequence (P24666 whole entry, looked up): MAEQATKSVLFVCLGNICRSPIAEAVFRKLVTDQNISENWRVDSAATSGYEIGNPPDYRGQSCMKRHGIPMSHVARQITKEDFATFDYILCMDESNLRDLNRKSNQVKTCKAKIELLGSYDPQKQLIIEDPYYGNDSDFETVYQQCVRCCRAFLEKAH
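Buffer or medium: Bis-Tris pH 6.0, DTT, detergent; Assay system: LMPTP-A enzyme; Quantity: 0.625 nM enzyme; Detection: endpoint fluorescence intensity; Times: 50 min dark incubation at room temperature; Controls: substrate-only low control, DMSO enzyme-plus-substrate high control; Doses: single 20 µM dose; Read-out: percent inhibition versus substrate-only and uninhibited controls; Reagent: 400 µM OMFP.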
STEP inh: STEP phosphatase inhibitors, primary screen, biochemical, fluorescence intensity, uHTS. actives 0.25% (n = 360,000). recombinant STEP, OMFP fluorogenic substrate. inhibition, % at 20 µM;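 active = inhibition at 20 µM, scaled per plate between control wells, above about 37%, limit read from the data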;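 also: 0% = DMSO with enzyme and substrate and 100% = substrate only without enzyme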
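Material: STEP (striatal-enriched tyrosine phosphatase) enzyme, cell-free | Medium: 50 mM Bis-Tris pH 6.0 with 2.5 mM DTT and 0.005% Tween 20 | Read-out: Percent inhibition scaled to no-enzyme and uninhibited-enzyme controls, plate-pattern corrected | Signal: Fluorescence read at 480 nm ex / 540 nm em | Times: 20 min reaction, room temperature, in the dark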
SUMO1-SIM PPI: modulators of SUMO1 protein-protein interactions, primary screen, biochemical, uHTS | actives 0.33% (n = 360,000) | Small ubiquitin-related modifier 1 (Homo sapiens), P63165 | AID 602429, 2012 | SUMO1 binding to a labelled peptide, TR-FRET, 1 h | inhibition, % at 20 µM; in the data active = inhibition above about 37%
Target sequence (P63165 whole entry, looked up): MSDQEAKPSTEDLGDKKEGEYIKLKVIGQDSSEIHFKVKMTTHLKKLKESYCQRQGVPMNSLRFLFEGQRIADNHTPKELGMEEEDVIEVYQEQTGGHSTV
DNMT1 inh: human DNMT1 methyltransferase inhibitors, primary screen, biochemical, molecular beacon, fluorescence, HinP1I cleavage, uHTS | inhibition (reported as % activation of signal), % at 10 µM | AID 588458, 2011 | DNA (cytosine-5)-methyltransferase 1 (Homo sapiens), P26358 | actives 0.83% (n = 360,000); in the data active = inhibition above about 50%
* hit, by the source's call; . = not tested or not shown.

SMILES	Scp-1 inhibitor	HKDC1 inhibitor	LMPTP block	STEP inh	SUMO1-SIM PPI	DNMT1 inh
COc1cc(/C=C2/C(=O)NN(c3ccc(Cl)cc3)C2=O)cc(Br)c1O	35	13	65*	83*	75*	48
Nc1cnn(Cc2ccc(F)cc2)c1	-3	12	-1	-1	1	-6
c1coc(CSSCc2ccco2)c1	22	3	19	16	14	101*
COc1ccc(Br)cc1/C=N/NC(=O)c1ccc(COc2ccc3c(c2)CCC3)o1	-14	-6	-1	1	3	11
COc1ccc(Nc2ccnc3ccccc23)cc1	-1	-3	56*	1	-14	0
O=C(COC(=O)c1ccccc1OC(F)F)Nc1ccc2[nH]c(=O)[nH]c2c1	26	-5	-1	-3	40*	-10
CCN1C(=O)C(CC(=O)NCCc2ccccc2)N(NC(=O)c2ccc(Br)cc2)C1=S (centres undefined)	.	.	-1	3	7	-5
Cc1c(-c2ccc(Cl)cc2)oc(=O)c2c(N)n(-c3ccccc3)nc12	-21	4	2	0	-2	54*
COCCN1C[C@@H](CO)O[C@@H](n2cnc3c(N(C)C)ncnc32)C1	.	.	-1	0	1	0
Cc1ccc([C@H]2N[C@]3(CCCN(Cc4ccc(F)cc4)C3=O)[C@H]3C(=O)N(Cc4ccccc4)C(=O)[C@@H]23)cc1	.	.	0	-1	3	0
O=C(O)/C(=C\c1ccc(Cl)c([N+](=O)[O-])c1)c1ccc(S(=O)(=O)N2CCCC2)s1	66*	7	28	6	11	72*
COc1cc(Br)c(C(=O)c2nccc3cc(OC)c(OC)cc23)cc1OC	-7	15	5	3	19	92*
COCCCNC(=O)C1CC(=O)N(Cc2ccc(OC)cc2)C1 (centres undefined)	-9	-12	-1	3	0	-1
Cc1ccc(C(=O)N2CCN(S(=O)(=O)c3ccccc3[N+](=O)[O-])CC2)o1	34	-6	0	4	-2	14
Cc1cc(C)c(NC(=O)CS(=O)CC(=O)Nc2ccc(N3CCOCC3)cc2)c(C)c1 (centres undefined)	-3	-3	-1	1	-1	1
CN(C)c1cc(Nc2ccc(O)cc2)c([N+](=O)[O-])c2nonc12	-7	-3	-1	0	-28	25
COc1ccccc1CNC(=O)Nc1nc(C(N)Cc2ccc(Cl)cc2)cs1 (centres undefined)	.	.	1	4	-6	-16
O=C/C=C/c1coc2ccc3ccccc3c2c1=O	103*	16	.	.	.	.
O=c1oc2cc(O)ccc2c2oc3cc(O)ccc3c12	21	12	21	0	48*	-1
CN1C(=O)/C(=C/c2ccccc2F)Sc2ccc(C(=O)N3CCCC3)cc21	-3	-2	1	3	-24	-2
O=C(/C=C/c1ccc(F)cc1)NC(=S)NNC(=O)c1cnccn1	69*	-31	0	3	-3	3
CC(CCCN1CCCC1)Nc1ccnc2cc(Cl)ccc12 (centres undefined)	-15	0	76*	-6	-42	9
CCOc1cc(/C=C2\C(=N)N3N=C(S(C)(=O)=O)SC3=NC2=O)ccc1OCCOc1cccc(OC)c1	25	9	7	24	16	-13
O=C(/C=C/c1cc[n+](CC(=O)c2ccc3cccc4c3c2CC4)cc1)c1ccc2cccc3c2c1CC3	17	19	54*	19	132*	102*
CCn1cc(C(=O)O)c(=O)c2cc(F)c(N3CCN(C(=S)Nc4ccc(OC)cc4)CC3)cc21	-12	2	59*	-2	-2	6
SMILES	Scp-1 inhibitor	HKDC1 inhibitor	LMPTP block	STEP inh	SUMO1-SIM PPI	DNMT1 inh
O=c1c2c3nc4ccccc4nc3n(/N=C/c3ccco3)c2ncn1CCC1=CCCCC1	88*	27	-1	-5	-5	3
COCCCN(C(=O)c1cc2c(s1)CCC2)c1c(N)n(Cc2ccccc2)c(=O)[nH]c1=O	7	-4	3	-2	-1	10
Cc1ccc(S(=O)(=O)N(CC(=O)N/N=C/c2ccco2)Cc2ccccc2)cc1	-6	-5	0	3	2	-5
CC(C)(C)OC(=O)N1CCC(NC(=O)c2nc[nH]c2C(=O)N2CCN(c3ccccc3)CC2)CC1	-5	-5	0	-1	3	1
O=C1C(=Cc2cn(-c3ccccc3)nc2-c2ccc(OCc3ccc(Cl)cc3)cc2)SC(=S)N1CCS(=O)(=O)O	.	.	94*	8	110*	-181
OC(CNCc1ccccc1)COCc1ccc(Cl)cc1 (centres undefined)	-15	0	0	-3	-1	1
COc1ccc(/C=N/Nc2cc(C)nc3c(C)cccc23)cc1	1	-3	31	3	-34	45
COc1ccc(/C=N/Nc2nc(C(=O)O)cs2)cc1	41	-2	64*	18	6	9
CN(Cc1c(C(=O)N/N=C/c2ccccc2O)nnn1-c1nonc1N)C1CCCCC1	.	.	1	0	3	59*
C#CC1(O)CCC2C3CCc4cc(O)cc(C)c4C3CCC21C (centres undefined)	0	9	0	-3	3	-6
Cc1cc2nc(/C(C#N)=C\c3ccc(-c4ccccc4C(=O)O)o3)[nH]c2cc1C	27	12	5	-8	-22	4
CC1C(=O)C(C)C(c2ccccc2F)NC1c1ccccc1F (centres undefined)	-11	-5	0	0	0	1
CCCCCCCCCC[n+]1cccc2c3ccccc3ccc21	65*	4	5	8	-23	13
COc1ccccc1N(C)S(=O)(=O)c1ccc(Cl)c(C(=O)NNC(=O)c2ccccc2O)c1	-10	-16	1	-2	6	-2
c1cnc2ccc3ncccc3c2c1	2	12	3	-7	0	4
Cc1sc2ncn(CC(=O)NCc3ccco3)c(=O)c2c1-c1ccc(F)cc1	-1	-4	-1	4	2	19
